Laboratory results as given in ChEMBL document CHEMBL1144815, “Diphenidol-related diamines as novel muscarinic M4 receptor antagonists” (Bioorg Med Chem Lett, 2008).
Where a name gives a salt, the structure may show the parent alone. The source made the active and inactive calls. The calls are words filed in the database; no cut-off is given here.

How the values were obtained:
[1] = molecular target: T1, Muscarinic acetylcholine receptor M2 (Homo sapiens, UniProt P08172); assay: Displacement of [3H]N-methylscopolamine from human muscarinic M2 receptor expressed in CHO-K1 cells; type: cell-based
T1 sequence (P08172 whole entry): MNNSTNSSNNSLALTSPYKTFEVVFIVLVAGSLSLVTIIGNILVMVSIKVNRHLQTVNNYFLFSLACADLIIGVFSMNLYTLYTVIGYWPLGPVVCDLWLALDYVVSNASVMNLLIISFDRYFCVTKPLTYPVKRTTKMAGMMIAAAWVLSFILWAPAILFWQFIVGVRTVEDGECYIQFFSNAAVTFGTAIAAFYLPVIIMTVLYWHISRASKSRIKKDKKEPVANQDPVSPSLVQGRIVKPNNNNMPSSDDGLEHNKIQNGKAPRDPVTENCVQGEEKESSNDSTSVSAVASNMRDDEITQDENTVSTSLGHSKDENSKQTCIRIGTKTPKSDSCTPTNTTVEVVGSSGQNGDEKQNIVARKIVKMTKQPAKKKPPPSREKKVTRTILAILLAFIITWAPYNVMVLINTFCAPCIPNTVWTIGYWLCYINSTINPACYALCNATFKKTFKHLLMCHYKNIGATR
Outline: (§1)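 Binding was measured in CHO-K1 stable transfectants expressing the human receptor subtype. Labelled ligand was [³H]-N-methylscopolamine chloride. Values are the mean of three experiments performed in triplicate.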

[2] = molecular target: T2, Muscarinic acetylcholine receptor M4 (Homo sapiens, UniProt P08173); assay: Displacement of [3H]N-methylscopolamine from human muscarinic M4 receptor expressed in CHO-K1 cells; type: cell-based; outline: as §1
T2 sequence (P08173 whole entry): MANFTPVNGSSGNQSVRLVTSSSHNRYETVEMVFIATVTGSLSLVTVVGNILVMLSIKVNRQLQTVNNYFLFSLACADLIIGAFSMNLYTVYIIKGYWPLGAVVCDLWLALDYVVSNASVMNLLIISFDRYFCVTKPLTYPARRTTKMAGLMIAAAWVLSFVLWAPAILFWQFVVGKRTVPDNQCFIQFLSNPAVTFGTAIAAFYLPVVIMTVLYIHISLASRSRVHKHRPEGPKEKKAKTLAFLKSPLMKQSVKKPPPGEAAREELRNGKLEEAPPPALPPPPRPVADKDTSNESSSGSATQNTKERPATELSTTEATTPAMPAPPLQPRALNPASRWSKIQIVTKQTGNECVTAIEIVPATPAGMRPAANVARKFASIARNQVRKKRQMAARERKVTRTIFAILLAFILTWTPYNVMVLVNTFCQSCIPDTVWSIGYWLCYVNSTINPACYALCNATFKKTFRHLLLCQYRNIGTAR

[3] = molecular target: T3, Muscarinic acetylcholine receptor M5 (Homo sapiens, UniProt P08912); assay: Displacement of [3H]N-methylscopolamine from human muscarinic M5 receptor expressed in CHO-K1 cells; type: cell-based; outline: as §1
T3 sequence (P08912 whole entry): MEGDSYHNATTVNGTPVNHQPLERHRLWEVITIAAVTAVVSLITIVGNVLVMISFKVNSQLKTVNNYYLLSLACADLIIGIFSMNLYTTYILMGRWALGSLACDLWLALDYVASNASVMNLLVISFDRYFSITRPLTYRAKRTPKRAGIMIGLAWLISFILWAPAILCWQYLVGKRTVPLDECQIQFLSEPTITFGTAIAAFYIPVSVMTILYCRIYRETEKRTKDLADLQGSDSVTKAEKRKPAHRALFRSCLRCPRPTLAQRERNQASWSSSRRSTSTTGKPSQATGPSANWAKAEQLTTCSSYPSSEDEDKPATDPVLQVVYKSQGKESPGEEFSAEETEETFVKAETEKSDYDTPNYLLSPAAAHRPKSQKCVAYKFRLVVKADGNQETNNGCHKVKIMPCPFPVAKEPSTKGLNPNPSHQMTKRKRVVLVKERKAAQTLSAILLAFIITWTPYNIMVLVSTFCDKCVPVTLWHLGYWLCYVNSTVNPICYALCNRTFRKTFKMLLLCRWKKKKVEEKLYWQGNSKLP

[4] = molecular target: T4, Muscarinic acetylcholine receptor M1 (Homo sapiens, UniProt P11229); assay: Displacement of [3H]N-methylscopolamine from human muscarinic M1 receptor expressed in CHO-K1 cells; type: cell-based
T4 sequence (P11229 whole entry): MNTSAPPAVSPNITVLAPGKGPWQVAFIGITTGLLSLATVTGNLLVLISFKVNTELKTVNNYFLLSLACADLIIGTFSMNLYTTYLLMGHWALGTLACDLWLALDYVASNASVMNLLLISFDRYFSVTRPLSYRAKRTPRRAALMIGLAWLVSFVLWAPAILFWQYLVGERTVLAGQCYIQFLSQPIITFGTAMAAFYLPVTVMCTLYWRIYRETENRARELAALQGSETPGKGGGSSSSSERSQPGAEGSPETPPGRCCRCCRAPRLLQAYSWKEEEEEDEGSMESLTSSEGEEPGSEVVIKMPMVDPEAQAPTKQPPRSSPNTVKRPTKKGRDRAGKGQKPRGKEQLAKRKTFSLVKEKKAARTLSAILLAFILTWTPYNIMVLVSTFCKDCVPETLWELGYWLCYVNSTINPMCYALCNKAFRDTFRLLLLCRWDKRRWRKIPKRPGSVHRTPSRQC

[5] = molecular target: T5, Muscarinic acetylcholine receptor M3 (Homo sapiens, UniProt P20309); assay: Displacement of [3H]N-methylscopolamine from human muscarinic M3 receptor expressed in CHO-K1 cells; type: cell-based
Target sequence in this assay (P20309 whole entry): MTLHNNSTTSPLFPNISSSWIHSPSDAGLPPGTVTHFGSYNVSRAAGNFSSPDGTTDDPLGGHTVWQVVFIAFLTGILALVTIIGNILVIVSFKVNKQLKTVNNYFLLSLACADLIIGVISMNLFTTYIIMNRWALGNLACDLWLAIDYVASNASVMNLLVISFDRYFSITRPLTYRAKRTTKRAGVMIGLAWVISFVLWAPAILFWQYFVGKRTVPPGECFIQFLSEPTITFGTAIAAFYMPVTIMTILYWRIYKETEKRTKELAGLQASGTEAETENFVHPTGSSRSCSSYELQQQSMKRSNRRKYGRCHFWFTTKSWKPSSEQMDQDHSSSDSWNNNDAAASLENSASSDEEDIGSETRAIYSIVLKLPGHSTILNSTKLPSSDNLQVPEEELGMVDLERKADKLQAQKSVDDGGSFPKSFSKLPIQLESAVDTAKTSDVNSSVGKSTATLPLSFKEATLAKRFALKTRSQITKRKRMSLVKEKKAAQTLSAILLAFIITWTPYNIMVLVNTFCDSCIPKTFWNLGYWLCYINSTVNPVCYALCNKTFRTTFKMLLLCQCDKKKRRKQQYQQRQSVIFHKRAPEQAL

[6] = molecular target: T5, Muscarinic acetylcholine receptor M3; assay: Antagonist activity at human muscarinic M3 receptor expressed in CHO cells assessed as inhibition of carbachol-induced Eu-GTP binding; type: cell-based
Outline: (§2)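 Membranes from CHO-K1 cells stably expressing the human receptor subtype. Agonist was carbachol, and the read-out was carbachol-stimulated binding of the non-hydrolysable analogue Eu-GTP to Gα subunits. pKb was estimated functionally by concentration-ratio analysis. Values are the mean of three experiments run in triplicate.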
Target sequence in this assay (P20309 whole entry, looked up): as the sequence (P20309 whole entry) above

[7] = molecular target: T6, Muscarinic acetylcholine receptor M4 (Homo sapiens) (UniProt P08173); assay: Antagonist activity at human muscarinic M4 receptor expressed in CHO cells assessed as inhibition of carbachol-induced Eu-GTP binding; type: cell-based; outline: as §2
T6 sequence (whole entry): T2 sequence (P08173 whole entry)

[8] = molecular target: T7, Muscarinic acetylcholine receptor M5 (Homo sapiens) (UniProt P08912); assay: Antagonist activity at human muscarinic M5 receptor expressed in CHO cells assessed as inhibition of carbachol-induced Eu-GTP binding; type: cell-based; outline: as §2
T7 sequence (whole entry): T3 sequence (P08912 whole entry)

[9] = molecular target: T8, Muscarinic acetylcholine receptor M1 (Homo sapiens) (UniProt P11229); assay: Antagonist activity at human muscarinic M1 receptor expressed in CHO cells assessed as inhibition of basal Eu-GTP binding; type: cell-based
T8 sequence (whole entry): T4 sequence (P11229 whole entry)

[10] = molecular target: T9, Muscarinic acetylcholine receptor M2 (Homo sapiens) (UniProt P08172); assay: Antagonist activity at human muscarinic M2 receptor expressed in CHO cells assessed as inhibition of basal Eu-GTP binding; type: cell-based
T9 sequence (whole entry): T1 sequence (P08172 whole entry)

[11] = molecular target: T5, Muscarinic acetylcholine receptor M3; assay: Antagonist activity at human muscarinic M3 receptor expressed in CHO cells assessed as inhibition of basal Eu-GTP binding; type: cell-based
Target sequence in this assay (P20309 whole entry, looked up): as the sequence (P20309 whole entry) above

[12] = molecular target: T6, Muscarinic acetylcholine receptor M4 (Homo sapiens); assay: Antagonist activity at human muscarinic M4 receptor expressed in CHO cells assessed as inhibition of basal Eu-GTP binding; type: cell-based
[13] = molecular target: T7, Muscarinic acetylcholine receptor M5 (Homo sapiens); assay: Antagonist activity at human muscarinic M5 receptor expressed in CHO cells assessed as inhibition of basal Eu-GTP binding; type: cell-based
[14] = molecular target: T2, Muscarinic acetylcholine receptor M4; assay: Antagonist activity at human muscarinic M4 receptor expressed in CHO cells assessed as blockade of carbachol-induced inhibition of forskolin-stimulated cAMP accumulation; type: functional, cell-based
[15] = molecular target: T8, Muscarinic acetylcholine receptor M1 (Homo sapiens); assay: Antagonist activity at human muscarinic M1 receptor expressed in CHO cells assessed as inhibition of carbachol-induced Eu-GTP binding; type: cell-based; outline: as §2
[16] = molecular target: T9, Muscarinic acetylcholine receptor M2 (Homo sapiens); assay: Antagonist activity at human muscarinic M2 receptor expressed in CHO cells assessed as inhibition of carbachol-induced Eu-GTP binding; type: cell-based; outline: as §2

Row | Compound | Ki [1] [µM] | Ki [2] [µM] | Ki [3] [µM] | Ki [4] [µM] | Ki [5] [µM] | pKb [6] | pKb [7] | pKb [8] | Activity [9] | Activity [10] | Activity [11] | Activity [12] | Activity [13] | EC50 [14] [µM] | pKb [15] | pKb [16]
1 | CN1CCN(CCCC(O)(c2ccccc2)c2ccccc2)CC1 | 35.5 | 9.77 | 13.5 | 7.76 | 7.41 |  |  |  |  |  |  |  |  |  |  | 
2 | OC(CCCN1CCN(CCCC(O)(c2ccccc2)c2ccccc2)CC1)(c1ccccc1)c1ccccc1 | 178 | 22.4 | 23.4 | 851 | 87.1 |  |  |  |  |  |  |  |  |  |  | 
3 | OC(CCCN1CCNCC1)(c1ccccc1)c1ccccc1 | 7.24 | 1.17 | 1.41 | 0.603 | 0.661 |  |  |  |  |  |  |  |  |  |  | 
4 | CN(CCCC(O)(c1ccccc1)c1ccccc1)CCN(C)CCCC(O)(c1ccccc1)c1ccccc1 | 214 | 162 | 229 | 245 | 380 |  |  |  |  |  |  |  |  |  |  | 
5 | C[N+](C)(CCCC(O)(c1ccccc1)c1ccccc1)CC[N+](C)(C)CCCC(O)(c1ccccc1)c1ccccc1 | 47.9 | 11.2 | 18.2 | 26.3 | 43.7 |  |  |  |  |  |  |  |  |  |  | 

The next compounds have a lower Ki [1] than those just listed; values first:

Row | Ki [1] [µM] | Ki [2] [µM] | Ki [3] [µM] | Ki [4] [µM] | Ki [5] [µM] | pKb [6] | pKb [7] | pKb [8] | Activity [9] | Activity [10] | Activity [11] | Activity [12] | Activity [13] | EC50 [14] [µM] | pKb [15] | pKb [16] | Compound
6 | 2.82 | 0.912 | 1.29 |  |  |  |  |  |  |  |  |  |  |  |  |  | OC(CCCN1CCCCC1)(c1ccccc1)c1ccccc1 [DIPHENIDOL HYDROCHLORIDE]
7 | 5.5 | 0.617 | 0.832 | 1.35 | 1.74 |  |  |  |  |  |  |  |  |  |  |  | CN(CCCN(C)CCCC(O)(c1ccccc1)c1ccccc1)CCCC(O)(c1ccccc1)c1ccccc1
8 | 0.871 | 0.0741 | 0.776 | 0.794 | 0.724 | 6.14 | 7.21 | 6.4 | inactive | inactive | inactive | inactive | inactive | 0.138 | 5.92 | 5.82 | OC(CCCN1CCC(C2CCN(CCCC(O)(c3ccccc3)c3ccccc3)CC2)CC1)(c1ccccc1)c1ccccc1
9 | 3.98 | 1.17 | 2.88 | 5.75 | 5.25 |  |  |  |  |  |  |  |  |  |  |  | CN1CCC(C2CCN(CCCC(O)(c3ccccc3)c3ccccc3)CC2)CC1
